Assay results as given in the array DNA melting data of Ke et al. (doi:10.1101/2024.01.08.574731).

Key:
[1] = melting temperature; fluorescence melt of hairpins on a sequencing array, two-state fit, raised by 9.35 °C to match UV melts; conditions: sodium 0.088 M
Summary of the method: (§1)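 Cy3 signals were normalised both to pre-quench Cy3 and to control constructs. They came from library hairpins carrying annealed Cy3 and quencher oligos on a sequenced MiSeq flow cell, imaged in 50 mM Na-HEPES pH 8.0, 25 mM NaCl, in 2.5 °C steps up to 60 °C. Bootstrapped two-state fits gave melting temperature and folding enthalpy, and four replicates were combined by inverse variance. Fitted temperatures were then raised by 9.35 °C to match UV melts.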

[2] = folding enthalpy; higher = less favourable; fluorescence melt of hairpins on a sequencing array, two-state fit; conditions: sodium 0.088 M
Summary of the method: as §1

Sequence | Tm [1] | folding enthalpy [2]
GGTTTGCGAAAGCATACC (((.(((....))).))) | 52.9 °C | -40.6 kcal/mol
GTGGGCGGAAACGCTCAC (((.(((....))).))) | 59.6 °C | -34.3 kcal/mol
GCCGACGAAAGTCATGGC ((((((....)))..))) | 51.6 °C | -34.5 kcal/mol
GGGTCTGCGAAAGCACCC (((..(((....)))))) | 44.2 °C | -17.5 kcal/mol
GACTTTGAAAAAAGTC ((((((....)))))) | 48.6 °C | -40.6 kcal/mol
GATCCCGGAAACGGAATC (((.(((....))).))) | 40.1 °C | -24.7 kcal/mol
GCCGTCGAAAGACATGGC ((((((....)))..))) | 52.1 °C | -23.9 kcal/mol
GCGGCAGGAAACTGTCGC (((.(((....))).))) | 67.3 °C | -38.1 kcal/mol
GATCCCTACCGGGATC ((((((....)))))) | 61.9 °C | -32.7 kcal/mol
GTACCAGGAAACTGGTGC (.(((((....))))).) | 51.4 °C | -43 kcal/mol
GATGTGGAAACACATC ((((((....)))))) | 57.1 °C | -35.5 kcal/mol
TTAGTGAAAACTAA (((((....))))) | 27.8 °C | -8.57 kcal/mol
GATCCATTCGTGGATC ((((((....)))))) | 55.3 °C | -41.1 kcal/mol
GATCTAGGCTAGATC ((((((...)))))) | 45.5 °C | -55.2 kcal/mol
GCCAGCGGAAACGCCGGC (((.(((....))).))) | 57.1 °C | -26.3 kcal/mol
GATCACTGCCGTGATC ((((((....)))))) | 55.9 °C | -44.5 kcal/mol
GATTCCGAAAGGACATC ((((((....))).))) | 39.2 °C | -21.4 kcal/mol
GTCACCACGAAAGTGGAC (((..(((....)))))) | 31.1 °C | -7.89 kcal/mol
GCGAGTGGAAACGCTCGC (((((.(....).))))) | 64 °C | -46 kcal/mol
GGGTGCGGAAACGCATCC ((.((((....)))).)) | 64.7 °C | -29.8 kcal/mol
GCTGAGGGAAACCTTAGC (((.(((....))).))) | 47.1 °C | -33.7 kcal/mol
GATCCCTGGTGGGATC ((((((....)))))) | 58.1 °C | -31.1 kcal/mol
GACACCGAAAGGTATGTC ((((((....)))..))) | 39.2 °C | -19.6 kcal/mol

Sequence | Tm [1] | folding enthalpy [2]
GGTGACTCGAAAGAGACC (((..(((....)))))) | 33 °C | -16.5 kcal/mol
GCCCGGCGAAAGCGTGGC (((..((....))..))) | 57.9 °C | -20.2 kcal/mol
GCAATGCGAAAGCCTCGC ((.(.((....)).).)) | 31.5 °C | -10.9 kcal/mol
GCTAGCGAAAGCTTGAGC ((((((....)))..))) | 41.2 °C | -13.5 kcal/mol
GGTTGCGAAAGCACACC ((((((....))).))) | 53.4 °C | -19.7 kcal/mol
GCTTGGGGAAACCCGAGC (((.(((....))).))) | 56.7 °C | -41.7 kcal/mol
GGCTAACGAAAGTTCGCC (((.(((....))).))) | 52.9 °C | -44.2 kcal/mol
GCGTATTAACGC ((((....)))) | 53.8 °C | -22.1 kcal/mol
GAAAGCGAAAGCTTTTTC ((((((....)))..))) | 49 °C | -14.2 kcal/mol
GCCAGCGAAAGCTCGGC ((((((....))).))) | 60.8 °C | -28.4 kcal/mol
AGAGGGAAACCTCT (((((....))))) | 43.4 °C | -16.6 kcal/mol
GGACTCGAAAGAGTTTCC ((((((....)))..))) | 36.8 °C | -13.8 kcal/mol
GGCTTGGGAAACCGAGTC (.((.((....)).)).) | 41.5 °C | -27.4 kcal/mol
GATCGCCAACGCGATC ((((((....)))))) | 62.9 °C | -36.6 kcal/mol
GTATACTCGAAAGAGTAC (((..(((....)))))) | 35 °C | -11.6 kcal/mol
GATCGCGAAAGCGGAATC ((((((....)))..))) | 34.8 °C | -10.9 kcal/mol
GCCCAGCGAAAGCGAGGC (((..((....))..))) | 62.7 °C | -20.6 kcal/mol
GATCATGAGTATGATC ((((((....)))))) | 46.7 °C | -31.1 kcal/mol
GATCACGAGCGTGATC ((((((....)))))) | 59.1 °C | -39.5 kcal/mol
GGCTCCCGAAAGGGTGCC (((.(((....))).))) | 67.6 °C | -40 kcal/mol
GCGCTGCGAAAGCTGGGC ((.(.((....)).).)) | 62.4 °C | -24.4 kcal/mol
GTTCACCGAAAGGTCAAC (((.(((....))).))) | 33 °C | -18.4 kcal/mol
GGAACCGAAAGGTCTCC ((((((....))).))) | 44.7 °C | -22.1 kcal/mol

Sequence | Tm [1] | folding enthalpy [2]
GTGCACGAAAGTGCCCAC ((((((....)))..))) | 40.7 °C | -7.58 kcal/mol
GGACACGAAAGTGCATCC ((((((....)))..))) | 32.7 °C | -11.8 kcal/mol
GATACGGGAAACCGTACC (.(((((....))))).) | 32.1 °C | -15.7 kcal/mol
GTGAAGGGAAACCTTTGC (..((((....))))..) | 31.7 °C | -20.1 kcal/mol
GATCTAGCATAGATC ((((((...)))))) | 50.8 °C | -36.5 kcal/mol
GCGACCACGAAAGTGCGC (((..(((....)))))) | 48.5 °C | -20.9 kcal/mol
GCATGCGCGAAAGCGTGC (((..(((....)))))) | 51.8 °C | -13.4 kcal/mol
GCTGCGCGAAAGCTTAGC (((..((....))..))) | 39.6 °C | -20.5 kcal/mol
GGTCGTGGAAACATGGCC ((.(.((....)).).)) | 45.8 °C | -24 kcal/mol
GCATTCCGAAAGGATTGC (((.(((....))).))) | 54.4 °C | -35.6 kcal/mol
GATACTGGAAACAGTACC (.(((((....))))).) | 33.1 °C | -15.7 kcal/mol
GATCTCCGGTGAGATC ((((((....)))))) | 52 °C | -35.5 kcal/mol
GTGTCGGGAAACTGACAC (((((.(....).))))) | 55 °C | -41.6 kcal/mol
GAACTCGGAAACGAGTCC (.(((((....))))).) | 43.4 °C | -14.6 kcal/mol
GTGGGAGGAAACTCCTGC (..((((....))))..) | 37.8 °C | -17.4 kcal/mol
GGATGTGGAAACACACCC ((.((((....)))).)) | 44.3 °C | -27 kcal/mol
GCATAAGGAAACTTACGC ((.((((....)))).)) | 31.6 °C | -21.7 kcal/mol
GGATGCGAAAGCACTTCC ((((((....)))..))) | 42.2 °C | -17.4 kcal/mol
GTTCGTGGAAACATGAAC ((((.((....)).)))) | 47.5 °C | -37.7 kcal/mol
GATCTGCTACAGATC ((((((...)))))) | 49.6 °C | -29.6 kcal/mol
GGCGACGAAAGTCACGCC ((((((....)))..))) | 54.1 °C | -27.4 kcal/mol
CGGGATCGGAAACGACCG (((..(((....)))))) | 40 °C | -22.6 kcal/mol
GATTTTGGAAACGAAATC (((((.(....).))))) | 39.6 °C | -34.9 kcal/mol
